The source of these data is publication PMC8024882 (Toxicology Reports, 2021).

Assay [1] concerns human dermal fibroblasts (HDFs). The experiment in a line: MTT dose response assay, HDFs in 2D and 3D PCL 96-well plates. In kind it is cell-based. To be noted: HDF, 72 h, mean of three experiments ± SEM. In outline:
(§1)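 Accutase-detached cells seeded at 7000 (2D) or 21,000 (3D; O2-plasma-treated, ethanol-sterilized PCL fibre-mesh wells) per 180 μL. After 24 h normoxic attachment, compound added, then 72 h at 18 % O2/5 % CO2 or 1 % O2. MTT (20 μL of 5 mg/mL) 2 h; formazan dissolved in DMSO (2D 15 min, 3D 2 h shaking); absorbance background-subtracted. IC50 = 50 % MTT reduction; ≥3 experiments, 3–6 wells/concentration.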
A general note: Tetrazolium dyes change colour on reduction, which living cells bring about.

Assay [2] relates to JIMT-1 cells. To be noted: JIMT-1, 2D cultures, normoxia, FBS-supplemented medium; cited from earlier work.
Assay [3] deals with JIMT-1 breast cancer cells. Kind of assay: MTT dose response assay, JIMT-1 cells in 2D and 3D PCL 96-well plates. Format: cell-based, human. The note with it: JIMT-1, 2D culture, hypoxia (1 % O2), 72 h, mean of three experiments ± SEM. In outline: as §1

The term IC50 denotes the concentration that inhibits the measured activity by half.

Turning to “salinomycin analogue 20-ethyl carbonate-Na [SAEC]”, the IC50 is 239 ± 6.2 nM in assay [1] (2D culture, hypoxia (1 % O2)); 97.7 ± 11.8 nM in assay [1] (2D culture, normoxia (18 % O2)); 316 ± 35.1 nM in assay [1] (3D culture, hypoxia (1 % O2)); 150 ± 34.4 nM in assay [1] (3D culture, normoxia (18 % O2)); 90 ± 0.02 nM in assay [2]; 80.4 ± 13.3 nM in assay [3].
